Data: ChEMBL document CHEMBL4627349, “Synthesis and evaluation of the performance of a small molecule library based on diverse tropane-related scaffolds” (Bioorg Med Chem, 2020)
Each block holds one molecule with its values, some of them ahead of it. Activity calls are given as the source filed them.

How the values were obtained:
Plasmodium falciparum = test: Antiplasmodial activity against chloroquine-sensitive Plasmodium falciparum NF54 by lactate dehydrogenase assay; type: functional, organism-based
Method in brief: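 Dose-response format against chloroquine-susceptible NF54 parasites, with lactate dehydrogenase activity as the parasite-viability marker.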

[1] = Inhibition of Hedgehog signaling pathway in mouse C3H10T1/2 cells assessed as reduction in osteoblast differentiation measured after 96 hrs by alkaline phosphatase CDP-star substrate based luminescence assay; type: cell-based; conditions: C3H 10T1/2, 96 h
C3H 10T1/2 = test: Inhibition of Hedgehog signaling pathway in mouse C3H10T1/2 cells assessed as reduction in osteoblast differentiation at 10 uM measured after 96 hrs by alkaline phosphatase CDP-star substrate based luminescence assay relative to control; type: cell-based
Method in brief: (§1)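 Single-concentration primary screen at 10 µM in an osteoblast differentiation assay for Hedgehog signalling inhibition, with cell viability monitored alongside. Hits were defined as at least 50% inhibition of signalling with <20% impact on cell viability.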

[2] = Cytotoxicity against mouse C3H10T1/2 cells assessed as effect on cell viability at 10 uM relative to control; type: cell-based, C3H 10T1/2; conditions: read-out: Activity; method in brief: as §1

SMILES: CN1C2CC(S(C)(=O)=O)C1C1CN(c3ccccn3)CC1C2O (centres undefined)
IC50 (Plasmodium falciparum): 5.4 µM

IC50 (Plasmodium falciparum): 5.5 µM
SMILES: CN1C2CC(S(C)(=O)=O)C1C(c1ccc(F)cc1)CC2OCc1ccc(C#N)cc1 (centres undefined)

SMILES: CN1C2CC(S(=O)(=O)N(C)C)C1Cc1cccnc12 (centres undefined)
Activity (Plasmodium falciparum): Active

SMILES: CS(=O)(=O)C1CC2c3c(c4ccccc4n3S(C)(=O)=O)CC1N2Cc1ccccc1 (centres undefined)
EC50 [1]: 4.4 µM
inhibition (C3H 10T1/2): > 50%
viability at 10 µM [2]: < 20%

IC50 (Plasmodium falciparum): 5.7 µM
SMILES: CN(Cc1ccc(OC(F)(F)F)cc1)C1CCC2C(S(C)(=O)=O)CC1N2C (centres undefined)

SMILES: CN1C2CC(S(C)(=O)=O)C1Cc1cccnc12 (centres undefined)
Activity (Plasmodium falciparum): Active

SMILES: CS(=O)(=O)C1CC2c3c(c4ccccc4n3CC#N)CC1N2Cc1ccccc1 (centres undefined)
EC50 [1]: 4.2 µM
inhibition (C3H 10T1/2): > 50%
viability at 10 µM [2]: < 20%

SMILES: CN1C2CC(S(C)(=O)=O)C1Cc1c(-c3ccccc3)ccnc12 (centres undefined)
Activity (Plasmodium falciparum): Active

SMILES: CS(=O)(=O)C1CC2C(=O)c3n[nH]c(C(=O)O)c3C1N2Cc1ccccc1 (centres undefined)
IC50 (Plasmodium falciparum): 5.4 µM

SMILES: CS(=O)(=O)C1CC2c3ncccc3CC1N2Cc1ccccc1 (centres undefined)
Activity (Plasmodium falciparum): Active
